Compounds with a hit are over-represented: about 2.4% of the library has one in this group of screens.
S1P4 agonist: S1P4 receptor agonists, primary screen, cell-based; S1P4-expressing cell line, agonist reporter assay; activation, % at 4.98 µM; 0.35% of 220,000 active; AID 1509, 2009; in the data active = activation above about 11%;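 note: 0% = DMSO vehicle and 100% = reference agonist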
NPY Y2 blocker: NPY-Y2 receptor antagonists, primary screen, cell-based; NPY-Y2 expressing cells, antagonist mode; AID 793, 2007; Neuropeptide Y receptor type 2 (Homo sapiens), P49146; inhibition, % at 2.7 µM; 0.99% of 140,000 active; in the data active = inhibition above about 17%;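 note: 0% = vehicle with agonist challenge and 100% = reference antagonist with challenge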
Target sequence (P49146 whole entry, looked up): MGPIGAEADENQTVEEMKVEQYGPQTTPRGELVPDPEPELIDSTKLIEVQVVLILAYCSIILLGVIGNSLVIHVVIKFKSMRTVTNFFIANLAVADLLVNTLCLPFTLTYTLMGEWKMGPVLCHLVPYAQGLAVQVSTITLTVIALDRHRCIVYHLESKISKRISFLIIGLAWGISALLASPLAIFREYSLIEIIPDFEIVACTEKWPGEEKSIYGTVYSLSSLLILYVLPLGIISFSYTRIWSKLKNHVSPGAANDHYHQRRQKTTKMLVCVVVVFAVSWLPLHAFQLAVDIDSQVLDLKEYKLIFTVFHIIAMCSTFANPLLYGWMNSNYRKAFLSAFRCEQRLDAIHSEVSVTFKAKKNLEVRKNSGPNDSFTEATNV
NPY2 pot ag: NPY-Y2 potentiators or agonists, primary screen, cell-based | Neuropeptide Y receptor type 2 (Homo sapiens), P49146 | cells expressing NPY-Y2, potentiator/agonist read-out | activation, % at 3.6 µM | 0.45% of 220,000 active; in the data active = activation above about 27%;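 note: cells stimulated with NPY near EC25 plus isoproterenol at EC100; 0% = vehicle plus submaximal agonist and 100% = vehicle plus saturating agonist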
NPY-Y1 antag: NPY-Y1 receptor antagonists, primary screen, cell-based | Neuropeptide Y receptor type 1 (Homo sapiens), P25929 | HEK293-CNG Y1 cells, membrane potential fluorescence; NPY at EC95, then isoproterenol | inhibition, % at 3.6 µM | 1% of 200,000 active;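 active = inhibition above the campaign mean inhibition of all tested compounds plus 3 SD, cut at about 20% in these data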;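 note: 0% = DMSO wells given NPY plus isoproterenol and 100% = isoproterenol alone without NPY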
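Material: HEK293 Y1/CNG channel cell line; also added: NPY (25 nM), isoproterenol (1 µM), Ro 20-1724 (25 µM); doses: one concentration, 3.6 µM, in 0.4% DMSO; schedule: compound incubation 1 h at room temperature, readout 45 min post-stimulation; technique: membrane potential fluorescence; measure: fluorescence ratio normalized to % inhibition between controls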
S1P4 antagonist: S1P4 receptor antagonists, primary screen, cell-based; S1P4-expressing cells, antagonist mode, reporter read-out; inhibition, % at 4.98 µM; 0.26% of 220,000 active; AID 1510, 2009; in the data active = inhibition above about 29%;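 note: 0% = wells stimulated with agonist and 100% = vehicle wells without agonist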
NPY-Y1 PAM-ag: NPY-Y1 receptor potentiators or agonists, primary screen, cell-based. AID 1304, 2008. activation, % at 3.6 µM. 0.37% of 220,000 active. Neuropeptide Y receptor type 1 (Homo sapiens), P25929. NPY-Y1 expressing cells, potentiator/agonist activation; in the data active = activation above about 33%, passing the limit was not always enough;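 note: cells stimulated with NPY at EC10 then isoproterenol at EC100; 0% = low agonist plus stimulus and 100% = saturating agonist plus stimulus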
NPY-Y1 confirm: NPY-Y1 potentiators or agonists, confirmation, cell-based; cell-based NPY-Y1 potentiator/agonist assay; AID 1546, 2009; activation, % at 3.6 µM; shares compounds with NPY-Y1 PAM-ag; 20% of 280 active;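 note: cells challenged with NPY at its EC10 plus isoproterenol stimulus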
NPY-Y2 counter: NPY-Y2 potentiators or agonists, counter-screen for NPY-Y1 potentiator project, cell-based, fluorescence; shares compounds with NPY-Y1 PAM-ag; HEK293-CNG cells, membrane-potential fluorescence (FLIPR), 1536-well; activation, % at 3.6 µM; 20% of 280 active; AID 1649, 2009; in the data active = activation above about 33%
NPY-Y1 agonist: NPY-Y1 direct agonists without NPY, confirmation, counter-screen for NPY-Y1 potentiator project, cell-based, fluorescence | shares compounds with NPY-Y1 PAM-ag | HEK293 Y1-CNGC, membrane potential fluorescence, agonist mode | activation, % at 3.6 µM | 50% of 280 active | AID 1697, 2009;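 active = percent activation above the mean of DMSO-only control wells plus 3 SD of those wells, cut at about 18% in these data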;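 note: cells challenged with isoproterenol plus Ro 20-1724 with no NPY in test wells; Y1 agonism lowers isoproterenol-driven cAMP and reduces probe fluorescence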
NPY-Y2 ag: NPY-Y2 direct agonists without NPY, counter-screen for NPY-Y1 potentiator project, cell-based, fluorescence | HEK293 Y2-CNGC, membrane potential fluorescence, agonist mode | AID 1698, 2009 | 67% of 280 active | activation, % at 3.6 µM | shares compounds with NPY-Y1 PAM-ag;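 active = activation above the solvent-only control wells' mean plus 3 SD, cut at about 11% in these data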;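 note: 0% = DMSO with isoproterenol and 100% = 40 nM NPY maximal response; agonism lowers cAMP so well fluorescence drops in active wells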
CNGC inh 2: CNGC cAMP sensor activity inhibitors, counter-screen for NPY-Y1 potentiator/agonist project, cell-based, HEK293-CNG parental, membrane potential fluorescence, Y1 set; shares compounds with NPY-Y1 PAM-ag; inhibition, % at 3.6 µM; isoproterenol cAMP; AID 1704, 2009; 42% of 280 active;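 active = inhibition above the mean of stimulated solvent-only control wells plus 3 SD, cut at about 22% in these data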;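 note: 0% = isoproterenol-stimulated DMSO wells and 100% = unstimulated DMSO wells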
NPY-Y2 confirm: NPY-Y2 potentiators or agonists, confirmation, cell-based | activation, % at 3.6 µM | cell-based NPY-Y2 potentiator/agonist assay | 20% of 450 active | shares compounds with NPY2 pot ag; in the data active = activation above about 33%
NPY-Y1 counter: NPY-Y1 potentiators or agonists, counter-screen for NPY-Y2 potentiator project, cell-based, fluorescence. shares compounds with NPY2 pot ag. AID 1651, 2009. 20% of 450 active. activation, % at 3.6 µM. Y1 HEK293-CNG cells, membrane potential fluorescence;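 note: cells stimulated with submaximal NPY then isoproterenol with phosphodiesterase inhibitor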
NPY-Y1 ag 2: NPY-Y1 direct agonists, selectivity assay for NPY-Y2 potentiator project, cell-based, fluorescence; shares compounds with NPY2 pot ag; HEK293 Y1-CNGC, membrane potential fluorescence, agonism; activation, % at 3.6 µM; 37% of 450 active; AID 1702, 2009;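 active = activation above the mean of DMSO-only control wells plus 3 SD, cut at about 18% in these data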;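 note: cells stimulated with 1 µM isoproterenol plus the PDE inhibitor Ro 20-1724; 0% = isoproterenol with DMSO and no NPY and 100% = 40 nM NPY; Y1 agonists lower the membrane potential dye signal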
CNGC inhibitor: CNGC cAMP sensor activity inhibitors, counter-screen for NPY-Y2 potentiator project, cell-based, HEK293-CNG parental, membrane potential fluorescence; AID 1703, 2009; shares compounds with NPY2 pot ag; inhibition, % at 3.6 µM; 32% of 450 active; isoproterenol cAMP;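 active = inhibition above the control-well mean plus 3 SD of those wells, cut at about 22% in these data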;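 note: 0% = DMSO with isoproterenol and 100% = DMSO without isoproterenol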
Y2 agonist ctr: NPY-Y2 direct agonists, counter-screen for NPY-Y2 potentiator project, cell-based, fluorescence | 56% of 450 active | activation, % at 3.6 µM | HEK293 Y2/CNGC cells, membrane potential fluorescence, agonist mode | shares compounds with NPY2 pot ag;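 active = activation above the mean of solvent-only control wells plus 3 SD, cut at about 10% in these data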;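 note: cells stimulated by isoproterenol with no NPY added so direct agonism is tested; 0% = DMSO with isoproterenol alone and 100% = NPY at EC100 plus isoproterenol; agonism lowers probe fluorescence through less cAMP and CNG channel opening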
S1P4 agonist cf: S1P4 receptor agonists, retest, confirmation, cell-based, high throughput; 7% of 740 active; S1P4 agonist cell-based reporter assay; activation, % at 4.98 µM; shares compounds with S1P4 agonist; in the data active = activation above about 12%;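 note: 0% = vehicle and 100% = full reference agonist response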
S1P1 ag: S1P1 receptor agonists, human, counter-screen for S1P4 agonist project, cell-based | S1P1 agonist cell-based assay, activation | AID 1563, 2009 | 4% of 740 active | shares compounds with S1P4 agonist | activation, % at 4.98 µM; in the data active = activation above about 21%;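 note: 0% = vehicle wells and 100% = reference agonist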
Target sequence (P21453 whole entry, looked up): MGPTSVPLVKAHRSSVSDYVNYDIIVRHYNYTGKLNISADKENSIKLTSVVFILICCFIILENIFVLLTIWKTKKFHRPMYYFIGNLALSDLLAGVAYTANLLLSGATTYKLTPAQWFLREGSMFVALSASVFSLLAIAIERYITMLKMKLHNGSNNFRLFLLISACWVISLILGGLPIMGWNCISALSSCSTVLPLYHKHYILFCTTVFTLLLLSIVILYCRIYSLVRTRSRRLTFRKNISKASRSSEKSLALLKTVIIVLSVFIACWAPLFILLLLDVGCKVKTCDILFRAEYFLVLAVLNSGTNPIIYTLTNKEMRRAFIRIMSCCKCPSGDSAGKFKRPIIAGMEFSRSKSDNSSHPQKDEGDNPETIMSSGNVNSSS
* hit, by the source's call; / = not tested or not shown; ! = a repeat was not active. Cut-off read from the data, not from the text of the source, unless noted: active = activation above about 45%; inactive = the rest.

SMILES	S1P4 agonist	NPY Y2 blocker	NPY2 pot ag	NPY-Y1 antag	S1P4 antagonist	NPY-Y1 PAM-ag	NPY-Y2 confirm	NPY-Y1 counter	NPY-Y1 ag 2	CNGC inhibitor	Y2 agonist ctr	others
CCOC(=O)C1=C(C)N(C)C2(C)CC1c1ccccc1O2 (configuration not stated)	0	0	5	-1	-9	18	/	/	/	/	/
O=C1Nc2ccccc2/C1=C/c1nc2ccccc2c(=O)n1-c1ccc(O)cc1	0	/	42*	/	-2	44	33*	44	29*	35*	33*
COC(=O)C1=CO[C@@H](C)[C@@H]2CN3CC[C@]4(C(=O)Nc5ccccc54)[C@@H]3C[C@H]12	0	4	0	-1	6	-35	/	/	/	/	/
N#Cc1cc(F)c(N2CCNCC2)cc1Cl	1	2	-13	2	-5	-18	/	/	/	/	/
CC(C)(O)[C@H]1O[C@H]2CC[C@@]3(C)[C@@](O)(CC[C@H]4Cc5c([nH]c6ccccc56)[C@@]43C)C2=CC1=O	0	/	24	-14	14	43*	/	/	/	/	/	NPY-Y1 confirm=49*;NPY-Y2 counter=41*;NPY-Y1 agonist=53*;NPY-Y2 ag=43*;CNGC inh 2=44*
CCC(C)NC(=O)c1c(N)n(CC2CCCO2)c2nc3ccccc3nc12 (configuration not stated)	1	4	-2	0	-9	12	/	/	/	/	/
CC(=O)NC1CC2CCCC(C1)N2 (configuration not stated)	25*	1	9	3	-11	10	/	/	/	/	/	S1P4 agonist cf=-2;S1P1 ag=5
COc1ccc(O)c2c(=O)c3c(OC)cc4c(c3oc12)C1C=COC1O4 (configuration not stated)	-2	/	23	/	-1	56*	/	/	/	/	/	NPY-Y1 confirm=73*;NPY-Y2 counter=63*;NPY-Y1 agonist=69*;NPY-Y2 ag=64*;CNGC inh 2=67*
Cc1nn(Cc2ccccc2)c(Cl)c1C(=O)OCC(=O)Nc1cccc2ccccc12	2	12	45*	-5	-1	25	-19	-20	-12	-14	-8
O=c1c2ccccc2[nH]c(=S)n1-c1ccc(Br)cc1	0	/	32*	-5	8	19	5	17	0	11	-1
O=c1c2ccccc2nc(Cc2ccccc2)n1-c1ccccc1O	-1	/	-1	/	8	4	/	/	/	/	/
CCC(=NCCCN(CC)CC)c1c(O)n(-c2ccccc2)c(=O)[nH]c1=O	-3	4	-14	1	9	-13	/	/	/	/	/
Cc1cccc(CNCCc2ccccc2)n1	1	0	1	2	-20	-22	/	/	/	/	/
Cc1cccc(N2CCc3c2nc2ccccc2c3N)c1	-1	-1	68*!	1	2	-43	28	39	-18	1	23*
Clc1cccc(N2CCNCC2)c1Cl	2	4	32*	8	-24	1	14	15	9	11	8
CC(=O)Nc1ccccc1C(=O)OCc1ccc(F)cc1	0	/	-10	2	-18	-17	/	/	/	/	/
O=C1NC(=O)N(CC2CCCO2)C(=O)/C1=C/c1cccs1 (configuration not stated)	-1	/	41*	/	3	14	2	13	3	2	3
O=S(=O)(F)c1ccc2nc(-c3cccc(Sc4ccccc4)c3)cc(Cl)c2c1	0	/	-1	/	-23	18	/	/	/	/	/
CCOC(=O)c1c(-n2c(C)cc(C=C3C(=O)NC(=O)NC3=O)c2C)sc2c1CCCC2	12*	2	10	-13	0	39*	/	/	/	/	/	NPY-Y1 confirm=93*;NPY-Y2 counter=73*;NPY-Y1 agonist=77*;NPY-Y2 ag=68*;CNGC inh 2=28*;S1P4 agonist cf=29*;S1P1 ag=3
CC(C)CCNC(=O)c1c(N)n(CC2CCCO2)c2nc3ccccc3nc12 (configuration not stated)	12*	3	1	6	-4	-15	/	/	/	/	/	S1P4 agonist cf=5;S1P1 ag=12
O=c1c2cc(Br)ccc2[nH]c(=S)n1-c1ccccc1	0	/	0	-4	4	-7	/	/	/	/	/
CCN(CC)c1ccc(/C=C2/C(=O)NC(=O)N(CC3CCCO3)C2=O)cc1 (configuration not stated)	-1	-2	-2	-3	-10	-3	/	/	/	/	/

High-throughput results: PubChem BioAssay, The Scripps Research Institute Molecular Screening Center
